Legend:
HCT-15 = experiment: Growth inhibition of human HCT15 cells assessed as cell growth at 10^-5 M after 48 hrs by sulforhodamine B assay; assay type: functional; settings: HCT-15, 48 h, read-out: Activity
In short: (§1)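 NCI 60-cell-line primary screen. Single concentration of 10^-5 M, 48 h incubation. End point by sulforhodamine B protein staining read spectrophotometrically. Reported as percent growth of treated cells relative to untreated control cells.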

KM12 = experiment: Growth inhibition of human KM12 cells after 48 hrs by sulforhodamine B assay; assay type: functional; settings: KM12, 48 h; for CC50: read-out: LC50 (the source's name)
In short: (§2)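 NCI 60-panel five-dose test at 10-fold dilutions, 10^-4 to 10^-8 M, with 48 h continuous exposure and SRB protein read-out. Percent growth derived from time-zero, untreated-control and treated absorbances. GI50 is the concentration where [(Ti-Tz)/(C-Tz)]×100 = 50. TGI is taken at Ti = Tz. LC50 is taken at [(Ti-Tz)/Tz]×100 = -50.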

[1] = target: T1, DNA topoisomerase 1 (Homo sapiens) (UniProt P11387); experiment: Inhibition of human recombinant topoisomerase 1-mediated relaxation of supercoiled pBR322 DNA at 100 uM after 30 mins by agarose gel electrophoresis relative to control
T1 sequence (whole entry): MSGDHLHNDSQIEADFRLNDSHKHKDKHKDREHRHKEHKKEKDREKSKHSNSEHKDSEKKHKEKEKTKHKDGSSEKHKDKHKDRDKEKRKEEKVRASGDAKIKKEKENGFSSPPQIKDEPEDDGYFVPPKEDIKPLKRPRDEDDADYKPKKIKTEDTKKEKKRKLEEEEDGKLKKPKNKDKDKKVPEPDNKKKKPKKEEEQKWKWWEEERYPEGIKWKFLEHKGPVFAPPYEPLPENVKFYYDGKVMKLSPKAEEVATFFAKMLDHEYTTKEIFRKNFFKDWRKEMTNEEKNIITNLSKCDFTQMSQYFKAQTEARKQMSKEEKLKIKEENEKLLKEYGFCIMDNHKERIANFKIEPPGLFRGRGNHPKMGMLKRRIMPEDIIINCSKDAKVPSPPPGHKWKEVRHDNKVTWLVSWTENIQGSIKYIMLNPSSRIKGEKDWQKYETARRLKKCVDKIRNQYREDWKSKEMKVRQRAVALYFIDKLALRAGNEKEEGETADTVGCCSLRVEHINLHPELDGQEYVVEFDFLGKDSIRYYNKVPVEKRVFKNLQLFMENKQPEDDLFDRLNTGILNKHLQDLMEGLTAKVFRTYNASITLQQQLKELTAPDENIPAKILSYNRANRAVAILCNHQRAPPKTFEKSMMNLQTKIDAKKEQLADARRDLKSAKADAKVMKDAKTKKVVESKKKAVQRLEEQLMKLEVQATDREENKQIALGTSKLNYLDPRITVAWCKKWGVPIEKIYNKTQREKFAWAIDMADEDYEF
In short: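 Recombinant human topo I (0.4 units) with 100 ng supercoiled pBR322, 37 °C for 30 min in Tris-HCl pH 7.9, 150 mM NaCl, 0.1% BSA, 1 mM spermidine, 5% glycerol. Compounds came from 20 mM DMSO stocks, with matched DMSO in the enzyme-only control. Stopped with sarcosyl; 1% agarose/TAE gel, ethidium stain, UV densitometry. Camptothecin was the positive control.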

786-0 = experiment: Growth inhibition of human 786-0 cells after 48 hrs by sulforhodamine B assay; assay type: functional; settings: 786-0, 48 h; in short: as §2
OVCAR-4 = experiment: Growth inhibition of human OVCAR4 cells assessed as cell growth at 10^-5 M after 48 hrs by sulforhodamine B assay; assay type: functional; settings: OVCAR-4, 48 h, read-out: Activity
In short: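 NCI 60-cell-line primary one-dose screen. Cells were exposed to a single 10^-5 M concentration for 48 h. The end point was sulforhodamine B protein staining, read spectrophotometrically. Results are reported as percent growth of treated cells relative to untreated control cells.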

SNB-75 = experiment: Growth inhibition of human SNB75 cells after 48 hrs by sulforhodamine B assay; assay type: functional; settings: SNB-75, 48 h; for CC50: read-out: LC50 (the source's name)
In short: (§3)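 NCI 60-cell panel, five concentrations (10-fold dilutions, 0.01–100 µM), 48 h continuous exposure; SRB protein stain read spectrophotometrically. Percent growth from time-zero, untreated-control and treated absorbances. GI50 is the concentration giving 50% lower net protein increase than control. Values beyond the tested range are reported as more or less than the highest or lowest concentration.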

COLO 205 = experiment: Growth inhibition of human COLO205 cells after 48 hrs by sulforhodamine B assay; assay type: functional; settings: COLO 205, 48 h; in short: as §2
[2] = Growth inhibition of human Hs 578T cells after 48 hrs by sulforhodamine B assay; assay type: functional; settings: for CC50: read-out: LC50 (the source's name); in short: as §2
Malme-3M = experiment: Growth inhibition of human MALME-3M cells assessed as cell growth at 10^-5 M after 48 hrs by sulforhodamine B assay; assay type: functional; settings: read-out: Activity; in short: as §1
U-251 = experiment: Growth inhibition of human U251 cells after 48 hrs by sulforhodamine B assay; assay type: functional; settings: U-251, 48 h; in short: as §3
SN12C = experiment: Growth inhibition of human SN12C cells after 48 hrs by sulforhodamine B assay; assay type: functional
In short: (§4)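 NCI five-dose screen on the full 60-cell-line panel. Cells were given 10-fold dilutions from 10^-4 to 10^-8 M with continuous 48 h exposure, and growth was read by SRB staining. Percent growth was taken from time-zero, control and treated absorbances. GI50, TGI and LC50 were then derived, the GI50 being the concentration that gives a 50% lower net protein increase than control.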

BT-549 = experiment: Growth inhibition of human BT549 cells assessed as cell growth at 10^-5 M after 48 hrs by sulforhodamine B assay; assay type: functional; settings: BT-549, 48 h, read-out: Activity; in short: as §1
CCRF-CEM = experiment: Growth inhibition of human CCRF-CEM cells assessed as cell growth at 10^-5 M after 48 hrs by sulforhodamine B assay; assay type: functional; settings: read-out: Activity; in short: as §1
SR = experiment: Growth inhibition of human SR cells after 48 hrs by sulforhodamine B assay; assay type: functional; in short: as §3
TK-10 = experiment: Growth inhibition of human TK10 cells after 48 hrs by sulforhodamine B assay; assay type: functional; settings: TK-10, 48 h; for CC50: read-out: LC50 (the source's name); in short: as §3
A549 = experiment: Growth inhibition of human A549/ATCC cells assessed as cell growth at 10^-5 M after 48 hrs by sulforhodamine B assay; assay type: functional; settings: A549, 48 h, read-out: Activity; in short: as §1
OVCAR-8 = experiment: Growth inhibition of human OVCAR8 cells after 48 hrs by sulforhodamine B assay; assay type: functional; settings: OVCAR-8, 48 h; for CC50: read-out: LC50 (the source's name); in short: as §4
[3] = Growth inhibition of human Hs 578T cells assessed as cell growth at 10^-5 M after 48 hrs by sulforhodamine B assay; assay type: functional; settings: read-out: Activity; in short: as §1

## O=C(CN1CCN(c2cc3c(cc2F)c(=O)c(C(=O)O)cn3C2CC2)CC1)Nc1ccc(C(=O)/C=C/c2ccccc2)cc1
HCT-15
  growth at 10 µM: 56.8%
KM12
  GI50: 4.11 µM
  TGI: > 100 µM
  CC50: > 100 µM
[1]
  inhibition: 57.2%
786-0
  GI50: 4.5 µM
  LC50: > 100 µM
  TGI: > 100 µM
OVCAR-4
  growth at 10 µM: 86.4%
SNB-75
  GI50: 3.22 µM
  TGI: > 100 µM
  CC50: > 100 µM
COLO 205
  GI50: 36.3 µM
  LC50 (lethal concentration, 50% net cell kill): > 100 µM
  TGI: > 100 µM
[2]
  GI50: 4.99 µM
  TGI: > 100 µM
  CC50: > 100 µM
Malme-3M
  growth at 10 µM: 51%
U-251
  GI50: 2.92 µM
  LC50 (concentration killing 50% of cells): > 100 µM
  TGI: > 100 µM
SN12C
  GI50: 3.02 µM
  LC50 (lethal concentration, 50% net cell kill): > 100 µM
  TGI: > 100 µM
BT-549
  growth at 10 µM: 9.61%
CCRF-CEM
  growth at 10 µM: 15.2%
SR
  GI50: 1.54 µM
  LC50 (concentration killing 50% of cells): > 100 µM
  TGI: 6.1 µM
TK-10
  GI50: 4.19 µM
  TGI: > 100 µM
  CC50: > 100 µM
A549
  growth at 10 µM: 4.12%
OVCAR-8
  GI50: 3.07 µM
  TGI: > 100 µM
  CC50: > 100 µM
[3]
  growth at 10 µM: 51.9%

## COc1cc(/C=C/C(=O)c2ccc(NC(=O)CN3CCN(c4cc5c(cc4F)c(=O)c(C(=O)O)cn5C4CC4)CC3)cc2)cc(OC)c1OC
HCT-15
  growth at 10 µM: 18.2%
KM12
  GI50: 0.53 µM
  TGI: 3.17 µM
  CC50: > 100 µM
[1]
  inhibition: 67.4%
786-0
  GI50: 0.6 µM
  LC50: 7.7 µM
  TGI: 2.38 µM
OVCAR-4
  growth at 10 µM: 16.4%
SNB-75
  GI50: 5.75 µM
  TGI: > 100 µM
  CC50: > 100 µM
COLO 205
  GI50: 1.62 µM
  LC50 (lethal concentration, 50% net cell kill): > 100 µM
  TGI: 15.4 µM
[2]
  GI50: 53.8 µM
  TGI: > 100 µM
  CC50: > 100 µM
Malme-3M
  growth at 10 µM: 31.4%
U-251
  GI50: 0.33 µM
  LC50 (concentration killing 50% of cells): 12.9 µM
  TGI: 1.29 µM
SN12C
  GI50: 0.53 µM
  LC50 (lethal concentration, 50% net cell kill): > 100 µM
  TGI: 12.2 µM
BT-549
  growth at 10 µM: -86.7%
CCRF-CEM
  growth at 10 µM: -13.7%
SR
  GI50: 0.21 µM
  LC50 (concentration killing 50% of cells): > 100 µM
  TGI: > 100 µM
TK-10
  GI50: 1.29 µM
  TGI: 16.5 µM
  CC50: > 100 µM
A549
  growth at 10 µM: -19.2%
OVCAR-8
  GI50: 0.34 µM
  TGI: 26.7 µM
  CC50: > 100 µM
[3]
  growth at 10 µM: 76.8%

From ChEMBL document CHEMBL2434966, “Novel N-4-piperazinyl-ciprofloxacin-chalcone hybrids: synthesis, physicochemical properties, anticancer and topoisomerase I and II inhibitory activity” (Eur J Med Chem, 2013)
